In brackets after ≈: the same amount, converted by molar mass.
How the values were obtained:
[1] = test system: ACHN; assay: Cytotoxicity against human ACHN cells after 72 hrs by CCK8 assay; assay type: functional, cell-based
Outline: (§1)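 Renal cancer lines ACHN, 786-O and OS-RC-2; cell viability read by CCK-8 assay, with sorafenib as positive control.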

[2] = test system: 786-0; assay: Cytotoxicity against human 786-O cells after 72 hrs by CCK8 assay; assay type: functional, cell-based; details: 786-0, 72 h; outline: as §1
[3] = test system: OS-RC-2; assay: Cytotoxicity against human OS-RC2 cells after 72 hrs by CCK8 assay; assay type: functional, cell-based; details: OS-RC-2, 72 h; outline: as §1
[4] = test system: HepG2; assay: Cytotoxicity against human HepG2 cells after 6 days by MTT assay; assay type: functional, cell-based; details: HepG2, 144 h
Outline: (§2)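 HepG-2 and SGC7901 cells; growth inhibition read by MTT method, with 5-fluorouracil as positive control.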

[5] = test system: SGC-7901; assay: Cytotoxicity against human SGC7901 cells after 6 days by MTT assay; assay type: functional, cell-based; details: SGC-7901, 144 h; outline: as §2
[6] = test system: Escherichia coli; assay: Antimicrobial activity against Escherichia coli ATCC 25922 after 24 hrs by serial dilution method; assay type: functional; details: ATCC 25922, 24 h
Outline: (§3)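 Serial broth dilution in 96-well microtiter plates. Compounds and controls are dissolved in DMSO as stock. Bacteria are grown overnight at 37 °C, then diluted to 10^6 cfu/mL. E. coli and S. aureus are grown in Luria–Bertani broth. P. multocida and E. rhusiopathiae are grown in trypticase soy broth with 10% calf serum. Plates are incubated at 37 °C for 24 h and read at 630 nm.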

[7] = test system: Staphylococcus aureus; assay: Antimicrobial activity against Staphylococcus aureus subsp. aureus Rosenbach ATCC 25923 after 24 hrs by serial dilution method; assay type: functional; details: Rosenbach ATCC 25923, 24 h; outline: as §3
[8] = test system: Erysipelothrix rhusiopathiae; assay: Antimicrobial activity against Erysipelothrix rhusiopathiae ATCC 19414 after 24 hrs by serial dilution method; assay type: functional; details: ATCC 19414, 24 h; outline: as §3
[9] = test system: Pasteurella multocida; assay: Antimicrobial activity against Pasteurella multocida subsp. multocida ATCC 43137 after 24 hrs by serial dilution method; assay type: functional; details: ATCC 43137, 24 h; outline: as §3

MIC [6] [µg/mL]	MIC [7] [µg/mL]	MIC [8] [µg/mL]	MIC [9] [µg/mL]	Structure (SMILES)	IC50 [1] [µM]	IC50 [2] [µM]	IC50 [3] [µM]	IC50 [4] [µM]	IC50 [5] [µM]
> 100	50 (≈ 78.3 µM)	25 (≈ 39.1 µM)	13 (≈ 20.4 µM)	COC(=O)[C@]12Oc3cc(C)c(-c4ccc(O)c5c4O[C@@]4(C(=O)OC)C(=C(O)C[C@@H](C)[C@H]4O)C5=O)c(O)c3C(=O)C1=C(O)CC[C@H]2O	> 50	46	> 50	> 50	> 50
25 (≈ 43 µM)				CN[C@@H]1[C@H](O[C@H]2[C@H](O[C@H]3[C@H](O)[C@@H](O)[C@H](N=C(N)N)[C@@H](O)[C@@H]3N=C(N)N)O[C@@H](C)[C@]2(O)C=O)O[C@@H](CO)[C@H](O)[C@H]1O [STREPTOMYCIN]					
	13 (≈ 38.9 µM)	13 (≈ 38.9 µM)	13 (≈ 38.9 µM)	CC1(C)S[C@@H]2[C@H](NC(=O)Cc3ccccc3)C(=O)N2[C@H]1C(=O)O [PENICILLIN G]					
